This passage reports inhibition of growth results from ChEMBL document CHEMBL1926589, “2-Anilinonicotinyl linked 2-aminobenzothiazoles and [1,2,4]triazolo[1,5-b] [1,2,4]benzothiadiazine conjugates as potential mitochondrial apoptotic inducers” (Bioorg Med Chem, 2011).

Common to all, as to type: functional
Details in all cases: read-out: GI

One assay deals with A549. Nature of the assay: Growth inhibition of human A549 cells at 10 uM by sulforhodamine B assay. The essentials: (§1)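 Single-dose 10 µM screen by sulforhodamine B assay, reported as percent inhibition of cell proliferation. Cells grown in medium with 10% heat-inactivated FBS at 37 °C, 5% CO2, and treated at about 70% confluence or in log phase. Compounds dissolved in DMSO; controls received vehicle (<0.5% v/v).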

A further assay has as its system SK-N-SH. The assay is described as follows: Growth inhibition of human SK-N-SH cells at 10 uM by sulforhodamine B assay. The essentials:
as §1

Another assay has as its system IMR-32. Nature of the assay: Growth inhibition of human IMR32 cells at 10 uM by sulforhodamine B assay. In a few lines: as §1
Background: In SRB staining, fixed cells bind dye roughly in proportion to their protein.

Assay [1] in a line: Growth inhibition of human 502713 cells at 10 uM by sulforhodamine B assay. The essentials:
as §1

The subject of the next assay is OVCAR-5. Nature of the assay: Growth inhibition of human OVCAR5 cells at 10 uM by sulforhodamine B assay. The essentials: as §1
The next assay has as its system HCT-15. Nature of the assay: Growth inhibition of human HCT15 cells at 10 uM by sulforhodamine B assay. The essentials: as §1
The next assay concerns DU-145. Nature of the assay: Growth inhibition of human DU145 cells at 10 uM by sulforhodamine B assay. In a few lines:
as §1

The next assay concerns HEp-2. Nature of the assay: Growth inhibition of human Hep2 cells at 10 uM by sulforhodamine B assay. In a few lines:
as §1

The test system of the next assay is SW-620. Nature of the assay: Growth inhibition of human SW620 cells at 10 uM by sulforhodamine B assay. In a few lines:
as §1

The test system of the next assay is SiHa. Nature of the assay: Growth inhibition of human SiHa cells at 10 uM by sulforhodamine B assay. In a few lines:
as §1

Turning to `COc1ccc(Nc2ncccc2C(=O)Nc2nc3ccc(OC)cc3s2)cc1`, the inhibition of growth at 10 µM in the assay on A549 came to 20%; with SK-N-SH, 44%; in the assay with IMR-32, 40%; in assay [1], 21%; in the assay on OVCAR-5 it was 8%; with HCT-15, 0%. The inhibition of growth at 10 µM in the assay with DU-145 was found to be 22%; with HEp-2, 0%; in the assay on SW-620, 43%; in the assay with SiHa, 55%.

As to `COc1ccc2nc(NC(=O)c3cccnc3Nc3ccc(Cl)cc3Cl)sc2c1`, the inhibition of growth at 10 µM with A549 is 0%; with SK-N-SH it was 14%; with IMR-32, 6%; in assay [1], 4%; with OVCAR-5, 4%; with HCT-15, 24%. Besides, the inhibition of growth at 10 µM in the assay with DU-145 is 17%; in the assay on HEp-2, 17%; with SW-620 it was 10%; with SiHa it was 16%.

Consider `O=S1(=O)c2ccccc2N(c2ccccc2)c2nc(-c3cccnc3Nc3ccccc3)nn21`, for which the inhibition of growth at 10 µM turned out to be 0% in the assay with A549; 20% in the assay with SK-N-SH; 56% in the assay on IMR-32; 21% in assay [1]; 3% with OVCAR-5; 0% with HCT-15. The inhibition of growth at 10 µM with DU-145 came to 10%; with HEp-2 it was 0%; in the assay with SW-620, 23%; in the assay with SiHa, 23%.

On to `COc1ccc2nc(NC(=O)c3cccnc3Nc3ccc(Cl)cc3)sc2c1`, for which the inhibition of growth at 10 µM with A549 turned out to be 10%; with SK-N-SH, 23%; in the assay with IMR-32, 24%; in assay [1], 10%; in the assay with OVCAR-5, 10%; in the assay on HCT-15 it was 44%. Also, the inhibition of growth at 10 µM in the assay on DU-145 was 25%; in the assay on HEp-2 it was 13%; in the assay with SW-620, 15%; in the assay on SiHa it was 31%.

In the case of `COc1ccc2nc(NC(=O)c3cccnc3Nc3ccc(F)cc3)sc2c1`, the inhibition of growth at 10 µM in the assay on A549 was found to be 5%; in the assay on SK-N-SH, 24%; with IMR-32, 2%; in [1] it was 2%; in the assay with OVCAR-5 it was 3%; with HCT-15, 0%. The inhibition of growth at 10 µM in the assay on DU-145 was 32%; with HEp-2 it was 32%; in the assay on SW-620, 21%; in the assay on SiHa it was 35%.

Regarding `O=S1(=O)c2ccccc2N(c2ccccc2)c2nc(-c3cccnc3Nc3ccc(Cl)cc3Cl)nn21`, the inhibition of growth at 10 µM with A549 is 66%; with SK-N-SH, 23%; in the assay on IMR-32, 11%; in assay [1] it was 19%; with OVCAR-5, 8%; in the assay on HCT-15 it was 0%. Besides, the inhibition of growth at 10 µM in the assay on DU-145 was 20%; with HEp-2, 25%; with SW-620 it was 27%; with SiHa, 23%.

In the case of `CC(=O)O[C@H]1C(=O)[C@@]2(C)[C@H]([C@H](OC(=O)c3ccccc3)[C@]3(O)C[C@H](OC(=O)[C@H](O)[C@@H](NC(=O)c4ccccc4)c4ccccc4)C(C)=C1C3(C)C)[C@]1(OC(C)=O)CO[C@@H]1C[C@@H]2O` [PACLITAXEL], the inhibition of growth at 10 µM was 41% with A549; 20% with SK-N-SH; 46% in the assay on IMR-32; 59% in assay [1]; 51% in the assay with OVCAR-5; 37% with HCT-15. Further, the inhibition of growth at 10 µM in the assay on DU-145 amounted to 42%; in the assay with SW-620 it was 73%; with SiHa, 49%.

In the case of `O=c1[nH]cc(F)c(=O)[nH]1` [FLUOROURACIL], the inhibition of growth at 10 µM was found to be 7% in the assay on SK-N-SH; 71% in the assay with IMR-32; 21% in assay [1]; 22% in the assay with OVCAR-5; 44% in the assay with HCT-15; 76% in the assay on SW-620. Further, in the assay on SiHa, the inhibition of growth at 10 µM was 44%.

As to `CN1c2ccccc2S(=O)(=O)n2nc(-c3cccnc3Nc3cc(F)c(F)c(F)c3)nc21`, the inhibition of growth at 10 µM in the assay on A549 stood at 14%; with SK-N-SH it was 18%; in the assay on IMR-32 it was 28%; in [1], 26%; in the assay with OVCAR-5, 8%; in the assay with HCT-15 it was 9%. For the same molecule, the inhibition of growth at 10 µM in the assay with DU-145 came out at 13%; with HEp-2, 0%; in the assay on SW-620 it was 34%; in the assay on SiHa, 15%.

For the molecule `O=S1(=O)c2ccccc2N(c2ccccc2)c2nc(-c3cccnc3Nc3cc(F)c(F)c(F)c3)nn21`, the inhibition of growth at 10 µM in the assay on A549 was determined as 3%; with SK-N-SH, 16%; in the assay on IMR-32 it was 48%; in [1], 14%; with OVCAR-5, 2%; in the assay on HCT-15, 0%. In addition, the inhibition of growth at 10 µM was determined as 14% in the assay on DU-145, 52% in the assay with HEp-2, 22% with SW-620 and 26% in the assay with SiHa.

For the molecule `COc1ccc(Nc2ncccc2-c2nc3n(n2)S(=O)(=O)c2ccccc2N3c2ccccc2)cc1`, the inhibition of growth at 10 µM in the assay with A549 amounted to 0%; in the assay on SK-N-SH, 0%; in the assay with IMR-32 it was 0%; in assay [1], 2%; in the assay with OVCAR-5 it was 2%; in the assay on HCT-15, 0%. In addition, the inhibition of growth at 10 µM with DU-145 turned out to be 5%; with HEp-2, 10%; with SW-620 it was 14%; in the assay with SiHa, 0%.

Consider `COc1ccc2nc(NC(=O)c3cccnc3Nc3cc(F)c(F)c(F)c3)sc2c1`, for which the inhibition of growth at 10 µM is 6% in the assay with A549; 47% in the assay on SK-N-SH; 55% in the assay with IMR-32; 43% in assay [1]; 25% with OVCAR-5; 21% in the assay with HCT-15. Besides, the inhibition of growth at 10 µM was 28% with DU-145, 7% in the assay on HEp-2, 52% with SW-620 and 63% in the assay on SiHa.

Turning to `CN1c2ccccc2S(=O)(=O)n2nc(-c3cccnc3Nc3ccc(Cl)cc3)nc21`, the inhibition of growth at 10 µM with A549 was determined as 28%; with SK-N-SH, 3%; in the assay on IMR-32 it was 3%; in assay [1] it was 28%; in the assay with OVCAR-5, 10%; in the assay on HCT-15, 0%. Also, the inhibition of growth at 10 µM worked out at 9% in the assay on DU-145, 0% in the assay on HEp-2, 34% in the assay with SW-620 and 13% in the assay on SiHa.

Turning to `COc1ccc2nc(NC(=O)c3cccnc3Nc3ccccc3)sc2c1`, the inhibition of growth at 10 µM in the assay with A549 amounted to 9%; with SK-N-SH, 26%; with IMR-32, 26%; in assay [1], 11%; with OVCAR-5 it was 6%; in the assay on HCT-15 it was 0%. Also, the inhibition of growth at 10 µM in the assay with DU-145 is 25%; in the assay with HEp-2, 33%; in the assay with SW-620, 29%; in the assay on SiHa, 63%.

Regarding `COc1ccc(Nc2ncccc2-c2nc3n(n2)S(=O)(=O)c2ccccc2N3C)cc1`, the inhibition of growth at 10 µM came out at 70% in the assay with A549; 20% in the assay on SK-N-SH; 15% in the assay with IMR-32; 13% in assay [1]; 4% in the assay on OVCAR-5; 0% with HCT-15. The inhibition of growth at 10 µM in the assay on DU-145 was found to be 8%; in the assay on HEp-2, 13%; in the assay on SW-620, 24%; with SiHa, 11%.

Turning to `O=C(Nc1nc2ccc([N+](=O)[O-])cc2s1)c1cccnc1Nc1ccc(F)c(Cl)c1`, the inhibition of growth at 10 µM in the assay on A549 turned out to be 78%; in the assay on SK-N-SH, 3%; with IMR-32, 3%; in assay [1] it was 28%; in the assay on OVCAR-5 it was 3%; in the assay with HCT-15, 0%. In addition, the inhibition of growth at 10 µM is 9% in the assay on DU-145, 61% in the assay on HEp-2, 34% with SW-620 and 13% in the assay on SiHa.

Take `CN1c2ccccc2S(=O)(=O)n2nc(-c3cccnc3Nc3ccccc3)nc21`: the inhibition of growth at 10 µM with A549 stood at 39%; in the assay on SK-N-SH it was 0%; with IMR-32 it was 0%; in assay [1] it was 30%; in the assay with OVCAR-5, 15%; with HCT-15, 0%. In addition, the inhibition of growth at 10 µM came to 8% in the assay on DU-145, 0% in the assay on HEp-2, 32% in the assay with SW-620 and 0% in the assay on SiHa.
